Reference: PMC7523912 (ACS applied bio materials, 2019)
*: point of attachment. Palmitoyl = CCCCCCCCCCCCCCCC(=O)*

What was measured:
[1] = tested on: PDGF-BB mediated proliferation of normal human lung fibroblasts (NHLF); test: Inhibition of PDGF-BB mediated proliferation assay; format: cell-based; settings: PDGF-BB only samples, CyQuant
In short: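 NHLF at passage 3–4 were grown in DMEM with 10% FBS and 1% penicillin/streptomycin. Cells were seeded at 10,000/well, recovered overnight, then starved 6 h in 0.5% FBS. PDGF-BB was given as 1:2 serial dilutions from 100 to 1.56 ng/mL, alone or with 500 nM free aptamer, 100 μM diluent PA, or apt-PAN (500 nM aptamer-PA, 100 μM total PA). CyQuant Direct was read at 24 and 48 h, normalised to growth-factor-only wells, with three independent experiments, mean ± SD.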

[2] = no reference or method printed; cited from earlier work
[3] = target: platelet-derived growth factor-BB (UniProt P01127 82-190); test: BLI
platelet-derived growth factor-BB, sequence (P01127 82-190): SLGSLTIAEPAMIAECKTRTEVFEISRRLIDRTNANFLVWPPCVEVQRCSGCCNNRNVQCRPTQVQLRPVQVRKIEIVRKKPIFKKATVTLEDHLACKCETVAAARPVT

| Molecule | increase in total DNA, after 48 hours [1] | isoelectric point [2] | koff [3] | kon [3] |
| --- | --- | --- | --- | --- |
| PDGF-BB: Platelet derived growth factor-BB | more than two-fold | 9.8 | – | – |
| Palmitoyl-VVVAAAEEE-NH2 [diluent peptide amphiphile (palmitoyl-V3A3E3), as self-assembled nanofibers] | – | – | 0.000498 s⁻¹ | 1080 M⁻¹ s⁻¹ |
